Source: PubChem
Compounds with a hit are over-represented: about 1.5% of the library has one in this group of screens.
VLA-4 inh – inhibition in human VLA-4 binding assay, primary screen, VLA-4 allosteric modulator project, MLPCN library, flow cytometry, VLA-4 expressing cells; Integrin alpha-4 (Homo sapiens), P13612; ligand binding flow cytometry; inhibition, % (about 7 µM as worked out from the volumes in the protocol); 330,000 tested, 0.2% active; in the data active = inhibition above about 50%
CHT block – inhibitors of human choline transporter CHT | High affinity choline transporter 1 (Homo sapiens), Q9GZV3 | CHT-expressing cells, membrane potential dye, choline response; stronger effect = lower value | 310,000 tested, 0.86% active | B-score at 10 µM;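 active = B-score over 3 SD under the library average, and starting fluorescence ratio not unusually high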;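 also: choline stimulus applied at its EC90 after an EC20 pre-addition; B-score computed on integrated fluorescence ratio after choline addition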
Target sequence (Q9GZV3 whole entry, looked up): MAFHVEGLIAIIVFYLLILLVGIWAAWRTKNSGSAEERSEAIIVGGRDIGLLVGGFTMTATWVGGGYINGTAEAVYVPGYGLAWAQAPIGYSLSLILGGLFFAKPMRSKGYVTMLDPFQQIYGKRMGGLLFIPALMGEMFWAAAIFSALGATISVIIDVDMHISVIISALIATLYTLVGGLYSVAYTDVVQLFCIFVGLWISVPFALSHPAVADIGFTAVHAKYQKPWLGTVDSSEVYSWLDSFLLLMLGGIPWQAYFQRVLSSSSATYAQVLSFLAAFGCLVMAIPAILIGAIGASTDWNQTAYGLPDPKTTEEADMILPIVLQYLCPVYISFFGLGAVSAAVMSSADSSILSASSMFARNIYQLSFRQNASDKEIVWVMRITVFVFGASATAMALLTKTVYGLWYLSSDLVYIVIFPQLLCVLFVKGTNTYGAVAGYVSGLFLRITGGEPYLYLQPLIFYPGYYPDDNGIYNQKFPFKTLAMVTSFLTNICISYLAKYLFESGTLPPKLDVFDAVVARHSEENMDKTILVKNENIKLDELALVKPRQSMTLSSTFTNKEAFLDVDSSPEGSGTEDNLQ
CHT PAM – CHT positive allosteric modulators, primary screen, cell-based, membrane potential dye, choline EC20; B-score at 10 µM; CHT-expressing cells; stronger effect = higher value; LV-AA mutant CHT in HEK293 cells; AID 488977, 2010; 310,000 tested, 0.49% active; High affinity choline transporter 1 (Homo sapiens), Q9GZV3;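 active = initial fluorescence not abnormally high and integrated response B-score, plate-corrected, over 3 SD above library mean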
T cell modulator – modulators of CD8 T cell-vesicle binding, primary screen, mouse 2C CD8+ T cells, flow cytometry. 2C CD8+ T cell-vesicle binding; stronger effect = lower value. response (vesicle binding), % at 7 µM. 330,000 tested, 0.068% active;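 active = response, share of CD8 T cells binding vesicles, and their 90th percentile fluorescence all below set limits, cut at about 80% in these data, passing the limit was not always enough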;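 also: values below 100% mean blocked vesicle binding to the CD8+ T cells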
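Test system: purified 2C TCR transgenic mouse naive CD8+ T cells. Probe or stimulus: QL9-peptide-loaded Drosophila micro-vesicles bearing Ld, ICAM-1 and B7-1. Incubation: binding step 1.5 h, 37 °C, antibody labelling 20 min, ice. Measured by: flow cytometry of vesicle-bound cells.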
CHT block conf – CHT inhibitors, confirmation, cell-based, membrane potential dye, duplicate | shares compounds with CHT block | CHT-expressing cells, choline membrane potential dye; LV-to-AA substituted CHT, HEK293 cells | CHT activity remaining % of control (stronger effect = lower value), % at 10 µM | 2,400 tested, 70% active;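 active = choline transporter activity left, mean of duplicates at 10 µM, below buffer-only control mean minus 3 SD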;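 also: depolarization triggered by choline at its EC90 following an EC20 pre-addition; 0% = hemicholinium-3 full block and 100% = buffer-only control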
HEK293 CHT ctr – membrane potential effects in parental HEK293, counter-screen for CHT inhibitor project, cell-based, membrane potential dye; shares compounds with CHT block; choline response; active = decrease or increase beyond buffer ±3SD; membrane potential ratio readout (active if shifted either direction beyond buffer ±3SD; no single direction) at 10 µM; 2,400 tested, 4% active;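 also: parental cells lack the transporter so any hit is non-specific; ratio is peak minus trough fluorescence over baseline after EC90 choline challenge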
* hit, by the source's call; i = inactive; x = no result given.

SMILES	VLA-4 inh	CHT block	CHT PAM	T cell modulator	CHT block conf	HEK293 CHT ctr
N#CCCn1cc(/C=C2\NC(=S)N(c3ccccc3)C2=O)c(-c2ccc(F)cc2)n1	2	-6.8*	i	288	60%*	i
CCc1oc(C(=O)O)cc1CN(CC)CC	-10	i	i	249	x	x
Cc1ccc(N=Cc2cc(Br)cc(Cl)c2O)cc1	-4	i	i	244	x	x
Cn1c(N)c(C(=O)COC(=O)COc2ccc(Cl)cc2Cl)c(=O)n(C)c1=O	6	x	x	226	x	x
CCc1ccc(-n2c(C)cc(/C=N/NC(=O)OC)c2C)cc1	6	-8.6*	i	182	62%*	i
COc1ccc(-n2ccnc2SCC(=O)NC2CCCC2)cc1	8	x	x	231	x	x
Cc1cc(-c2nc3cccnc3s2)ccc1NS(=O)(=O)c1ccc2c(c1)OCCO2	0	-7.3*	i	520	i	i
Cc1ccc(C(=O)C[n+]2cc(Br)cc(Br)c2)cc1	-8	-13*	i	113	21%*	i
CCOc1ccc(Nc2cc(C)nc(-n3nc(C)cc3C)n2)cc1	36	-6.1*	i	253	i	i
Cn1c(=O)c(=O)n(C)c2cc(N3CCCC3)c(NS(=O)(=O)c3ccc(F)cc3)cc21	-3	i	i	642	x	x
CC(O)[C@@]1(O)CC[C@H]2[C@@H]3CC[C@H]4C[C@@H](O)CC[C@]4(C)C3=CC[C@@]21C (some centres undefined)	-9	i	i	247	x	x
C/C(=N\NC1=N[C@H]2CS(=O)(=O)C[C@H]2S1)c1ccccc1	4	i	i	489	x	x
Cc1nc(SC2CC(=O)N(c3cc(Cl)cc(Cl)c3)C2=O)nc2c1CCCC2 (centres undefined)	12	-9.2*	i	165	57%*	i
COc1ccc(OCCOCCN2CCOCC2)cc1	-1	i	i	706	x	x
CCCCn1c(Nc2ccc(OC)cc2)nc2ccccc21	-1	i	i	296	x	x
O=C1C[C@H]2[C@H](CO)[C@@H](OC(=O)c3ccc(-c4ccccc4)cc3)C[C@H]2O1	3	-5.8*	i	195	64%*	i
CCc1cc(CC)c(/C=N/NC(N)=O)c(CC)c1/C=N/NC(N)=O	-7	-9.3*	i	117	19%*	i
C/C(=N/N1CCN(Cc2cccc3ccccc23)CC1)c1ccco1	1	i	i	110	x	x
COCCN(C(=O)CSc1n[nH]c(-c2ccccc2)n1)c1c(N)n(CC(C)C)c(=O)[nH]c1=O	6	i	i	390	x	x
C/C(=N\N=C(/N)c1nonc1N)c1ccc2c(c1)OCO2	4	i	i	428	x	x
Cc1noc(/C=C/c2cccs2)c1S(=O)(=O)N1CCC(C(=O)NCCCN2CCC(C)CC2)CC1	6	-5.1*	i	242	i	i
Oc1c(Br)cc(/C=N/NC(=S)NCc2ccco2)cc1Br	0	-5.1*	i	264	67%*	i
O=C(O)c1ccc(NC2=C(Cl)C(=O)c3ccccc3C2=O)cc1	3	-10*	i	143	32%*	i
CCc1ccc(-c2csc3ncn(Cc4ccc(C(=O)O)cc4)c(=O)c23)cc1	3	i	i	176	x	x
Cn1cc(/C=C2\SC(=O)N(c3ccccc3)C2=O)c2ccccc21	-3	-6.5*	i	287	i	i
Cc1nn(-c2ccccc2)nc1C(=O)Nc1nnc(C(F)(F)F)s1	0	-12*	i	276	43%*	i
CCc1cc(C(=O)N(CCCOC)c2c(N)n(Cc3ccccc3)c(=O)[nH]c2=O)sc1C	-3	i	i	i	x	x
Cc1sc[n+](CC(=O)c2ccc(Br)cc2)c1C	2	-13*	i	275	24%*	i
Fc1ccc(CNc2ccc(N3CCN(Cc4ccccc4)CC3)cc2)cc1	2	i	i	70	i	i
